Assay [1] is described as follows: Inhibition of [3H]25-6981 binding to N-methyl-D-aspartate glutamate receptor 2B of rat brain.
Assay [2] deals with T1, Muscarinic acetylcholine receptor M1 (Rattus norvegicus, UniProt P08482).
T1 sequence (P08482 whole entry): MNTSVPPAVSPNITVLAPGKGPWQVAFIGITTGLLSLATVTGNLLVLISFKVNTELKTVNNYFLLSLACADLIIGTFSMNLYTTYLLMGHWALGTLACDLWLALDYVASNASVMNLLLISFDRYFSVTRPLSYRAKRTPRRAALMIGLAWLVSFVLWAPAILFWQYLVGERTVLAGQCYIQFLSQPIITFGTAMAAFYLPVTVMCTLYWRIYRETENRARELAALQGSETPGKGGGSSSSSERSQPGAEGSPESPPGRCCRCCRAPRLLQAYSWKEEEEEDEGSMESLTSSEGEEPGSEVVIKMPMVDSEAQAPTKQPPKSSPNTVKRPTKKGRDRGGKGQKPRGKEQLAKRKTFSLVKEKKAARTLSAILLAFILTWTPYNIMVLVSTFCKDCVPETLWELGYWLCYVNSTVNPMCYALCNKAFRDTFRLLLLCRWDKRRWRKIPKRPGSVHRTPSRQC
Briefly: Binding affinity towards Muscarinic acetylcholine receptor M1 in […] using [3H]pirenzepine as radioligand.

A short description of assay [3]: Binding affinity towards N-methyl-D-aspartate (NMDA) receptor in rat brain using [3H]-25-6981 as radioligand. It is filed as tissue-based.
Assay [4] has as its target T2, Adrenergic receptor alpha-1 (Rattus norvegicus, UniProt P15823+P23944+P43140).
T2 sequence (P15823 whole entry): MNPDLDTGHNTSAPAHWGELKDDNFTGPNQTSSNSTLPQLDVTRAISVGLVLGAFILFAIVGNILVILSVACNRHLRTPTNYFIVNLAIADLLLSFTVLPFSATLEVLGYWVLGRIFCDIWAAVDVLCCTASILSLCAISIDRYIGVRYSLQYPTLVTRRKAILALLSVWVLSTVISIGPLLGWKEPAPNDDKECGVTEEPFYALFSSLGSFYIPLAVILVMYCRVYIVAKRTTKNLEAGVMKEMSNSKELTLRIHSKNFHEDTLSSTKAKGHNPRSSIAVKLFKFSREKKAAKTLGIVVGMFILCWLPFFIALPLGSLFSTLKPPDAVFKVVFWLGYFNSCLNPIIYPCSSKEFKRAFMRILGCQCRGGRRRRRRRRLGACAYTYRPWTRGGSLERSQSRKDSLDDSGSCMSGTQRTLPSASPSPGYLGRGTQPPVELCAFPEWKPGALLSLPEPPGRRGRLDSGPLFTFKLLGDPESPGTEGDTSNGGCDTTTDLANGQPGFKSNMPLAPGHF
T2 sequence (P23944 whole entry): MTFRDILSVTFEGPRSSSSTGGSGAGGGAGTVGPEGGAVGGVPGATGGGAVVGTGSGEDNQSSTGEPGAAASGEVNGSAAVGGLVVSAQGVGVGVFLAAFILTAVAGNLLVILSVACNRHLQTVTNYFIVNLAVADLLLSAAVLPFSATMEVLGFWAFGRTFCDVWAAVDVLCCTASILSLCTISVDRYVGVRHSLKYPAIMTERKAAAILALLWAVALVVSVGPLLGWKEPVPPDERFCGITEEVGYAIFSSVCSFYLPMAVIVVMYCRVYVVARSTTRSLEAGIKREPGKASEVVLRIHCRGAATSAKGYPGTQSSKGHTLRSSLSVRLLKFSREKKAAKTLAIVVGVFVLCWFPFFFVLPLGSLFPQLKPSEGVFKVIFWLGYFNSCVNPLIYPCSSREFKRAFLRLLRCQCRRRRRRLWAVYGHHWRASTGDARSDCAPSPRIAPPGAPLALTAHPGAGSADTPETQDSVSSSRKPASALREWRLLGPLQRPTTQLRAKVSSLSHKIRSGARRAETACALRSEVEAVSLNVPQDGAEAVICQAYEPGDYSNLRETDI
T2 sequence (P43140 whole entry): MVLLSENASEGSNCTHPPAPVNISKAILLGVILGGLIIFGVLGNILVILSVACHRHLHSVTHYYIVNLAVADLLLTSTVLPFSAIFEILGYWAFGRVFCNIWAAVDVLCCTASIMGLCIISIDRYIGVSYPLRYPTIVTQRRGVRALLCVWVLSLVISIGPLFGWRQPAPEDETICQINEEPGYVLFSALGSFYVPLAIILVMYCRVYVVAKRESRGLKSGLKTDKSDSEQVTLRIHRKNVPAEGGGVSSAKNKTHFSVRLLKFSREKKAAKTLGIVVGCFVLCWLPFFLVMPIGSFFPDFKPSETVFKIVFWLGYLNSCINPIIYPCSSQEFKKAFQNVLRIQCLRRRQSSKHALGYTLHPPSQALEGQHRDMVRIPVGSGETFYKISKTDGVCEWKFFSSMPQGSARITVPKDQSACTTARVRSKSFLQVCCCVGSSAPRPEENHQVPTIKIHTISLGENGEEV
Briefly: Binding affinity towards alpha receptor in rat brain using [3H]prazosin as radioligand. It is filed as tissue-based.

Assay [5] has as its target T2, Adrenergic receptor alpha-1. Briefly: Binding affinity towards Alpha-1 adrenergic receptor in rat brain using [3H]prazosin. It is filed as tissue-based.
Another assay has as its system Mus musculus. The experiment in a line: In vivo effective dose in mice after intraperitoneal administration using standard sound induced seizures assay. It is filed as functional. The note with it: ip. In a few lines: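 DBA/2 mice; compound given intraperitoneally 30 min before sound-induced seizure testing; ED50 in mg/kg.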
Assay [6] addresses T1, Muscarinic acetylcholine receptor M1. Briefly: Binding affinity towards muscarinic acetylcholine receptor M1 in […] using [3H]pirenzepine as radioligand.

As to `Cc1cc(N2CCc3ccccc3C2)c2ccccc2n1`, the affinity in assay [1], expressed as Ki, was 75 nM.
As for `Cc1cc(N2CCc3ccccc3C2)cc(NC(=O)CO)n1`, the Ki worked out at 60000 nM in assay [2], 15 nM in assay [3] and 20000 nM in assay [4].
On to `OCCNc1ccnc(N2CCc3ccccc3C2)c1`, for which the inhibition constant (Ki) in assay [5] was determined as 2300 nM; in assay [1], 2 nM. In the assay on Mus musculus, this molecule came in with an ED50 of 13 mg/kg.
`Nc1cc(N2CCc3ccccc3C2)ccn1`: the inhibition constant (Ki) worked out at 400 nM in assay [2], 2 nM in assay [3] and 2100 nM in assay [4].
Turning to `Nc1cc(N2CCc3ccccc3C2)c2ccccc2n1`, the Ki was 19 nM in assay [3] and 120 nM in assay [4].
In the case of `Cc1cc(N2CCc3ccccc3C2)cc(NCCO)n1`, the 50% effective dose (ED50) in the assay on Mus musculus came to 18 mg/kg. Moreover, the Ki in assay [2] stood at 6800 nM; in assay [3], 2 nM; in assay [4], 3500 nM.
In turn, `Clc1ccc2c(c1)CCN(c1ccncc1)C2` yielded an inhibitory constant (Ki) in assay [1] of 230 nM.
In the case of `CCOC(=O)C(=O)Nc1cc(N2CCc3ccccc3C2)cc(C)n1`, the Ki in assay [2] was found to be 11000 nM; in assay [3] it was 8 nM; in assay [4], 12000 nM.
In the case of `CC1CN(c2ccncc2)Cc2ccccc21` (stereo not given), the figures for the Ki in assay [5], in assay [6] and in assay [1] were 2200 nM, 900 nM and 25 nM, respectively.
As to `COc1cc2c(cc1OC)CN(c1ccncc1)CC2`, in assay [1], the Ki turned out to be 28000 nM.
`Clc1cccc2c1CN(c1ccncc1)CC2`: the figures for the inhibition constant Ki in assay [5], in assay [6] and in assay [1] were 3800 nM, 650 nM and 26 nM, respectively.
`Clc1ccc2c(c1)CN(c1ccncc1)CC2`: the Ki in assay [5] amounted to 1300 nM; in assay [6], 1000 nM; in assay [1] it was 37 nM.
Take `Cc1cc(N2CCc3ccccc3C2)cc(N)n1`: the Ki in assay [2] was found to be 2600 nM; in assay [3] it was 4 nM; in assay [4], 1500 nM.
Regarding `Clc1cccc2c1CCN(c1ccncc1)C2`, the Ki came to 1500 nM in assay [5], 660 nM in assay [6] and 8 nM in assay [1]. In the assay with Mus musculus, this molecule gave an ED50 of 2 mg/kg.
For `Cc1cc(N2CCc3ccccc3C2)ccn1`, the values for the Ki in assay [3] and in assay [4] were 8 nM and 5700 nM, respectively.
`OCCNc1cc(N2CCc3ccccc3C2)c2ccccc2n1`: the values for the Ki in assay [2], in assay [3] and in assay [4] were 6700 nM, 22 nM and 1700 nM, respectively.
As to `c1ccc2c(c1)CCN(c1ccnc3ccccc13)C2`, the Ki is 3200 nM in assay [5], 2600 nM in assay [6] and 29 nM in assay [1]. In the assay with Mus musculus, this molecule yielded an ED50 of 25 mg/kg.
Regarding `OCCNc1cc(N2CCc3ccccc3C2)nc2ccccc12`, the figures for the Ki in assay [5] and in assay [1] were 430 nM and 3.5 nM, respectively. For the same molecule, the ED50 in the assay on Mus musculus was less than 12 mg/kg.
With `c1ccc2c(c1)CCN(c1ccncc1)C2`, the values for the Ki in assay [5], in assay [6] and in assay [1] were 5800 nM, 720 nM and 8 nM, respectively. Besides, the ED50 with Mus musculus worked out at 3 mg/kg.
Take `C[C@@H]([C@H](O)c1ccc(O)cc1)N1CCC(Cc2ccccc2)CC1` [(R,S)-IFENPRODIL]: the Ki in assay [5] is reported as 12 nM. Besides, the median effective dose (ED50) with Mus musculus was determined as 16 mg/kg.

(Values after ChEMBL document CHEMBL1136393, “4-(3,4-dihydro-1H-isoquinolin-2yl)-pyridines and 4-(3,4-dihydro-1H-isoquinolin-2-yl)-quinolines as potent NR1/2B subtype selective NMDA receptor antagonists” (Bioorg Med Chem Lett, 2003).)
